Compounds with a hit are over-represented: about 2.1% of the library has one in this group of screens.
CFTR F508del cor = F508del CFTR correction, initial screen, CFBE line, single point. activity (quench increase), % at 7.58 µM. CFBE cells, YFP halide quenching; stimulated with forskolin plus potentiator P3; % fluorescence drop versus neutral controls. 350,000 tested, 0.36% active;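 active means mean added fluorescence quench of at least 8% versus neutral control, with both replicates also reaching 8%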;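 further: cells transiently co-express mutant CFTR-F508del with the halide-sensitive YFP; corrector assay measuring rescue of mutant channel to the surface after 24 h compound exposure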
SMARCA2 activ = SMARCA2 (BRM) function activators, primary screen, cell-based, luminescence, high throughput | MG213 cells, MMTV-luciferase reporter, dexamethasone, overnight | activation, % at 9.1 µM | 370,000 tested, 1% active; in the data active means activation above about 7.8%
MC4R ag barr = MC4R agonists recruiting beta-arrestin, primary screen, cell-based, luminescence, agonist arm of biased-ligand search | Melanocortin receptor 4 (Homo sapiens), P32245 | AID 540308, 2011 | activation, % at 8.9 µM | U2OS MC4R beta-arrestin complementation; percent of melanotan II response, DMSO zero | 360,000 tested, 0.98% active;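 active means activation above a per-plate cutoff, the mean activation of sample wells on that plate plus 3 SD, cut at about 8% in these data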
Target sequence (P32245 whole entry, looked up): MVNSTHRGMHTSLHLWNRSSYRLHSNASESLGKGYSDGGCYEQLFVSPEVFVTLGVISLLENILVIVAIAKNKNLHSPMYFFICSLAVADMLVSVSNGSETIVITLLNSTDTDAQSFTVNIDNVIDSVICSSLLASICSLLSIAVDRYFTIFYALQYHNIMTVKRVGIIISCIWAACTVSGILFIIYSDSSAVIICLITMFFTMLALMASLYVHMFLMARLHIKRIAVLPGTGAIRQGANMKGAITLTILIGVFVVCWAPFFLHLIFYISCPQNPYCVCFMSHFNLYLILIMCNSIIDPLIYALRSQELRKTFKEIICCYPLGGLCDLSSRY
MC4R antag cAMP = MC4R antagonists of cAMP signaling, primary screen, cell-based, TR-FRET, antagonist arm of biased-ligand search | MC4R-expressing cells, MTII-stimulated cAMP, LANCE TR-FRET | 360,000 tested, 0.48% active | inhibition, % at 6.5 µM;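 active means inhibition above its plate's cutoff, the mean of tested wells on that plate plus 3 SD, cut at about 29% in these data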
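System: U2OS-MC4R stable cell line; Technique: Eu-cAMP/anti-cAMP TR-FRET, emission 671 nm; Repeats: single well per compound; Also added: Melanotan II; Dosing: one concentration, 6.5 µM nominal; Schedule: 30-min compound, 1-h challenge, 1-h detection, room temperature.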
SMARCA2 conf = SMARCA2 (BRM) function activators, confirmation, cell-based, luminescence, triplicate; shares compounds with SMARCA2 activ; MG213 cells, MMTV-luciferase with dexamethasone, overnight; MG213 cells expressing E1A, Rb sequestered; DMSO wells 0%, reference activator 100%; activation, % at 9.1 µM; 3,500 tested, 30% active; AID 652260, 2013;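 active means activation above its plate's cutoff, the mean activation of tested wells plus 3 SD, cut at about 7.9% in these data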
VP16 Luc act = GAL4-VP16 luciferase reporter activation, counter-screen for SMARCA2 (BRM) activator project, cell-based, pG5luc, luminescence, high throughput; HEK293 GAL4-VP16 pG5luc reporter; scaled: DMSO wells 0%, SAHA wells 100%; 3,500 tested, 41% active; activation, % at 9.1 µM; shares compounds with SMARCA2 activ;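 active means activation above the solvent-only control well mean plus 3 SD, averaged across control plates, cut at about 5.2% in these data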
Numbers stand for hits.

Screening COc1ccc(-c2oc3ccc(N4CCOCC4)cc3c2C#CCO)cc1 returned CFTR F508del cor inactive, SMARCA2 activ inactive, MC4R ag barr inactive and MC4R antag cAMP inactive.
Screening Cc1nc(Nc2ccc(C(=O)O)cc2)sc1-c1ccccc1 returned CFTR F508del cor inactive, SMARCA2 activ 9.1, MC4R ag barr inactive, MC4R antag cAMP inactive, SMARCA2 conf 9.2 and VP16 Luc act 5.4.
`CCN(CC)CCNc1nc(SC)nc2sc3c(c12)CCN(C)C3` gave CFTR F508del cor inactive, SMARCA2 activ 9.2, MC4R ag barr inactive, MC4R antag cAMP inactive, SMARCA2 conf inactive and VP16 Luc act inactive.
`COc1ccc(C(N)=S)cc1` gave SMARCA2 activ inactive, MC4R ag barr inactive and MC4R antag cAMP inactive.
CCCNC(=O)N(C)C[C@@H]1Oc2cc(C#CC3CC3)ccc2S(=O)(=O)N([C@@H](C)CO)C[C@@H]1C was read as CFTR F508del cor inactive.
Screening COc1ccc(C(=O)N/N=C(/C)c2cccc(NC(=O)C(F)(F)F)c2)cc1 returned SMARCA2 activ 14, MC4R ag barr inactive, MC4R antag cAMP inactive, SMARCA2 conf inactive and VP16 Luc act 7.0.
Screening COc1ccc(C(=O)CSc2nccn2C)cc1 returned CFTR F508del cor inactive, SMARCA2 activ 11.1, MC4R ag barr inactive, MC4R antag cAMP inactive, SMARCA2 conf inactive and VP16 Luc act inactive.
Cc1ccccc1S(=O)(=O)NC(=O)C1(C)CCN1C(=O)Cc1cccs1 (configuration not stated) was read as CFTR F508del cor inactive, SMARCA2 activ inactive, MC4R ag barr inactive and MC4R antag cAMP inactive.
Screening COc1cccc(CNS(=O)(=O)c2c(C(=O)N3CCCCCC3)c(C)n(C)c2C)c1 returned CFTR F508del cor inactive, SMARCA2 activ 9.8, MC4R ag barr inactive, MC4R antag cAMP inactive, SMARCA2 conf inactive and VP16 Luc act inactive.
Screening CCOC(=O)NC(=O)/C(C#N)=C\Nc1ccc(Cl)cc1Cl returned SMARCA2 activ 9.0, MC4R ag barr inactive, MC4R antag cAMP inactive, SMARCA2 conf inactive and VP16 Luc act 7.9.
`N#Cc1cc(-c2ccccc2)[nH]c1-c1nccc2ccccc12` gave CFTR F508del cor inactive, SMARCA2 activ inactive, MC4R ag barr inactive and MC4R antag cAMP inactive.
`CCC(=O)N(C)C[C@H]1Oc2ncc(C#CC(C)(C)O)cc2C(=O)N([C@H](C)CO)C[C@H]1C` gave CFTR F508del cor inactive.
For O=C(c1cccc(F)c1)N1CCCCN2[C@@H](CO)[C@H](c3ccc(/C=C/c4ccccc4)cc3)[C@@H]2C1 the results were CFTR F508del cor inactive.
`O=S(=O)(c1ccccc1)N1CCN(c2nc(-c3cccnc3)nc3ccccc23)CC1` gave CFTR F508del cor inactive, SMARCA2 activ inactive, MC4R ag barr inactive and MC4R antag cAMP inactive.
For COC(=O)c1c(-c2ccccc2)[nH]c(-c2nccc3ccccc23)c1C(=O)OC the results were CFTR F508del cor inactive, SMARCA2 activ 8.4, MC4R ag barr inactive, MC4R antag cAMP inactive, SMARCA2 conf inactive and VP16 Luc act inactive.
For COc1ccc(NC(=O)c2cnc3sccn3c2=O)cc1 the results were SMARCA2 activ 8.3, MC4R ag barr inactive, MC4R antag cAMP inactive, SMARCA2 conf inactive and VP16 Luc act 5.2.
Screening O=C(Nc1cnc2sccn2c1=O)c1ccccc1Cl returned SMARCA2 activ 8.0, MC4R ag barr inactive, MC4R antag cAMP inactive, SMARCA2 conf 15.3 and VP16 Luc act 11.3.
Cc1noc(C)c1S(=O)(=O)Nc1ccc2c(c1)CC(=O)N([C@H](C)CO)C[C@@H](C)[C@@H](CN(C)CC1CC1)O2 was read as CFTR F508del cor inactive.
CCN(CC(=O)Nc1ccc2c(c1)OCCO2)C(=O)COc1cc(C)ccc1Cl was read as CFTR F508del cor inactive, SMARCA2 activ inactive, MC4R ag barr inactive and MC4R antag cAMP inactive.
Cc1cc(N2CCOCC2)nc2ccc(NC(=O)CCC(=O)N3CCN(c4ccccc4)CC3)cc12 was read as CFTR F508del cor inactive, SMARCA2 activ 8.2, MC4R ag barr inactive, MC4R antag cAMP inactive, SMARCA2 conf inactive and VP16 Luc act 5.4.
Screening O=C1C=C(c2cccs2)C[C@H](c2ccccc2)[C@H]1n1nnc([N+](=O)[O-])n1 returned SMARCA2 activ 8.3, MC4R ag barr inactive, MC4R antag cAMP inactive, SMARCA2 conf 8.3 and VP16 Luc act inactive.
Screening CCc1ccc(S(=O)(=O)NCCc2cn3cccc(C)c3n2)s1 returned CFTR F508del cor inactive, SMARCA2 activ 8.1, MC4R ag barr inactive, MC4R antag cAMP inactive, SMARCA2 conf inactive and VP16 Luc act inactive.
`CCCNC(=O)C[C@H]1CC[C@H]2[C@H](COc3ccc(NC(=O)c4cc(F)cc(F)c4)cc3C(=O)N2C)O1` gave CFTR F508del cor inactive.
CN(C)c1ccc2c(c1)[C@H]1C[C@H](CC(=O)NCc3ccc(Oc4ccccc4)cc3)O[C@H](CO)[C@H]1O2 was read as CFTR F508del cor inactive.
Cc1noc(C)c1C(=O)NNc1ccc(C(C)C)cc1 was read as CFTR F508del cor inactive, SMARCA2 activ inactive, MC4R ag barr inactive and MC4R antag cAMP inactive.
COC(=O)c1cc2c(=O)c3ccccc3oc2nc1C was read as CFTR F508del cor inactive, SMARCA2 activ inactive, MC4R ag barr inactive and MC4R antag cAMP inactive.
COc1cc(-c2cc(NC(C)=O)c3ncc(-c4ccccc4)n3c2)cc(OC)c1OC was read as CFTR F508del cor inactive, SMARCA2 activ inactive, MC4R ag barr inactive and MC4R antag cAMP inactive.
`CC1=C(SCc2ccccc2)C(=O)c2ccccc2C1=O` gave CFTR F508del cor inactive, SMARCA2 activ inactive, MC4R ag barr inactive and MC4R antag cAMP inactive.
`Cc1cc(NC(=O)CN(C)CCOc2ccccc2)ccc1Br` gave CFTR F508del cor inactive, SMARCA2 activ 8.4, MC4R ag barr inactive, MC4R antag cAMP inactive, SMARCA2 conf inactive and VP16 Luc act inactive.
COc1ccc2c(Cl)c(C(=O)OCC(=O)c3ccc4c(c3)NC(=O)CO4)sc2c1Cl was read as CFTR F508del cor inactive, SMARCA2 activ inactive, MC4R ag barr inactive and MC4R antag cAMP inactive.
O=C(C[C@H]1CC[C@@H]2[C@H](COC[C@@H](O)CN2Cc2cccc(C(F)(F)F)c2)O1)NCc1ccc(Cl)cc1 was read as CFTR F508del cor inactive.
For Oc1ccc(Nc2nc(N3CCCC3)c3ccccc3n2)cc1 the results were SMARCA2 activ 10, MC4R ag barr inactive, MC4R antag cAMP inactive, SMARCA2 conf 27 and VP16 Luc act inactive.

Screening results (PubChem)
